Bioassay records: PubChem BioAssay, several laboratories
PHOSPHO1 inh: inhibitors of human PHOSPHO1 phosphatase | Q8TCT1 | recombinant PHOSPHO1, absorbance phosphatase assay | inhibition, % at 13.3 µM | 290,000 compounds, 1.1% hits; in the data active means inhibition above about 60%
PGE2 EP2 inh: EP2 receptor (human) inhibition. P43116. C6 glioma cells expressing human EP2, cAMP TR-FRET; cells stimulated with saturating PGE2. inhibition, % at 25 µM. 260,000 compounds, 0.52% hits. AID 1422;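 active means percent inhibition above 40 after rounding to a whole number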;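 further: rat C6 glioma host cells with rolipram phosphodiesterase inhibitor present; the protocol text gives 20 µM as final concentration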
EP2 mod: EP2 receptor (human) modulation; P43116; AID 940; induction, % at 25 µM; 260,000 compounds, 0.83% hits; EP2-expressing cells, cAMP HTRF FRET, PGE2 co-stimulation;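 active means compounds whose cAMP rise, as percent of the full-agonist control response, exceeds 60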;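 further: rat C6 glioma line stably carrying human EP2 under a CMV promoter; the protocol text gives 20 µM as final concentration; 100% = response of wells given 1 µM PGE2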
HKDC1 inh: blocks human hexokinase HKDC1 activity. Q2TB90. recombinant HKDC1, G6PDH/diaphorase resazurin coupled fluorescence. inhibition, % at 20 µM. 340,000 compounds, 0.16% hits;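 active means inhibition above about 35% when tested at 20 µM, limit read from the data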;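 further: plate controls were DMSO wells with enzyme for no effect and DMSO wells lacking enzyme for full effect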
Target sequence (Q2TB90 whole entry, looked up): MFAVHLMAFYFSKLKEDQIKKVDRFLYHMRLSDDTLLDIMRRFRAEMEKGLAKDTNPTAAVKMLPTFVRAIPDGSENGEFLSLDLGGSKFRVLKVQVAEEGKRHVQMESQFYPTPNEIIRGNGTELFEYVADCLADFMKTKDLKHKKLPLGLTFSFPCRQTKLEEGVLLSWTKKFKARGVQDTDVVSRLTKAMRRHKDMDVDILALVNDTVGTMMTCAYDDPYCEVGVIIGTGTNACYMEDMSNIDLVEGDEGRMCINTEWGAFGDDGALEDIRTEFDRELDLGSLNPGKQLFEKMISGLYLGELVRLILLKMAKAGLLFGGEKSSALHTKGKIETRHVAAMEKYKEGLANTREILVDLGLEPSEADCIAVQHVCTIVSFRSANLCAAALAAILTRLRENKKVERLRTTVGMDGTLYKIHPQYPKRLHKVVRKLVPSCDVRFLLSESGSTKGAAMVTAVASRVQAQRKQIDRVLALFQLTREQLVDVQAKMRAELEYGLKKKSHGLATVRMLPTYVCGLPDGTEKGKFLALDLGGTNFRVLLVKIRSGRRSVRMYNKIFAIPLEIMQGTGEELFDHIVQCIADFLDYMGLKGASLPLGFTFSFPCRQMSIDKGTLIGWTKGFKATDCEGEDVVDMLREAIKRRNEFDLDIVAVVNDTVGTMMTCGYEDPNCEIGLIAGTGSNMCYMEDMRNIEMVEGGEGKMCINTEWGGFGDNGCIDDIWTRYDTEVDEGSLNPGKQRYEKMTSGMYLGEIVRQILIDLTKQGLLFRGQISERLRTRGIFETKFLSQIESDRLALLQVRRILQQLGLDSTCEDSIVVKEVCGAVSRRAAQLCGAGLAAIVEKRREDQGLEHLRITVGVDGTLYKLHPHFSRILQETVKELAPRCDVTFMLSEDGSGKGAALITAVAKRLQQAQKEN
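Material – in-house recombinant HK5 (HKDC1) enzyme · Quantity – HKDC1 at 5 µg/mL · Buffer or medium – pH 8.0 Tris buffer with 10 mM MgCl2 · Reagent – glucose with 1 mM ATP · Dosing – single 20 µM dose · Times – reaction time 90 min, room temperature, protected from light · Technique – resorufin fluorescence at 613 nm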
PfGluPho inh: PfG6PD (Plasmodium falciparum) enzyme inhibition; PfGluPho enzyme, NADPH resazurin-diaphorase fluorescence; inhibition, % at 20 µM; 350,000 compounds, 0.78% hits;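 active means inhibition reaching at least a set limit at 20 µM in the primary screen, cut at about 59% in these data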;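 further: 0% = DMSO wells with substrate and 100% = DMSO wells lacking glucose-6-phosphate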
TbHK1 inh: blocks Trypanosoma brucei hexokinase 1 activity. recombinant TbHK1, G6PDH-coupled NADH A340. inhibition, % at 10 µM. 220,000 compounds, 0.11% hits;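 active means inhibition of 50% or more in the single-dose primary screen; inactive means inhibition below 50%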
* hit, by the source's call; nt = no result shown. Compounds with a hit are over-represented: about 2.5% of the library has one in this group of screens.

SMILES	PHOSPHO1 inh	PGE2 EP2 inh	EP2 mod	HKDC1 inh	PfGluPho inh	TbHK1 inh
CCOC(=O)CC(=O)CSc1ccc2nnc(-c3cccc(F)c3)n2n1	43.6	2.4	-11.1	-2.7	-5.6	3.7
N=C1/C(=C/c2ccc(-c3cccc(C(=O)O)c3)o2)C(=O)N=C2SC(CC(=O)N3CCOCC3)=NN12	17.1	nt	nt	7.0	4.8	nt
COCCn1c(C)cc(C2=NNC(=Nc3ccccc3)SC2)c1C	102.5*	18.8	-18.8	-31.9	40.1	-19.0
CC(C)(C)C(=O)N1CCC[C@H]1Cn1nc(-c2cccs2)ccc1=O	nt	2.4	13.3	nt	nt	nt
CNC(=O)c1sc(=S)n(-c2ccc(OC)cc2)c1N	36.7	3.3	-21.1	-3.7	-19.2	-21.9
CCC(C)(C)n1nnnc1C(c1cccc(OC)c1OC)N1CCN(c2cc(Cl)ccc2C)CC1 (stereo not drawn)	nt	6.0	-6.7	nt	nt	nt
Cc1ccc(/C=C2\SC(=S)N(CCC(=O)NNS(=O)(=O)c3ccccc3)C2=O)cc1	34.7	9.3	64.5*	-4.4	-6.5	-17.6
Cc1cc(C)c2[nH]c(=O)c(C(c3nnnn3Cc3ccc(F)cc3)N3CCOCC3)cc2c1 (stereo not drawn)	nt	13.9	-24.7	nt	nt	nt
Nc1ccn([C@H]2O[C@H](COC(=O)C34CC5CC(CC(C5)C3)C4)[C@@H](O)[C@@H]2O)c(=O)n1	nt	51.2*	2.2	nt	nt	nt
CC[C@H](Cn1nc(-c2ccc(F)c(F)c2)ccc1=O)NC(=O)c1ccc2c(c1)OCO2	nt	nt	-28.8	nt	nt	nt
N#Cc1c2c(c(=S)n(-c3ccccc3)c1N)CCCC2	61.1*	5.5	-29.8	10.8	28.7	-5.7
CCC(Sc1ccc2nnc(-c3ccc(F)cc3)n2n1)C(=O)OC (stereo not drawn)	30.2	2.9	-44.2	-5.6	-2.2	-0.7
CC1(C)CC(=O)C2=C(C1)Nc1[nH]c(=S)[nH]c(=O)c1C2c1ccccc1 (stereo not drawn)	96.3*	15.0	33.0	6.1	31.1	-13.5
COCCSc1ccccc1C(=O)N1CCc2ccccc2C1	60.0*	8.4	-8.8	-7.4	7.6	-7.0
O=C(CC1C(=O)NCCN1Cc1ccc(-c2ccccc2)cc1)NCC1CC1 (stereo not drawn)	60.1*	5.9	7.2	-5.9	-21.8	-1.9
CC(C)(C)NC(=O)C(c1cccs1)N(C(=O)C(=O)Nc1ccc2c(c1)CCC2)c1cccnc1 (stereo not drawn)	nt	18.0	-9.0	nt	nt	nt
O=C(O)CCCN1C(=O)/C(=C\c2ccccc2OCc2ccccc2)SC1=S	9.6	nt	nt	7.2	-30.2	nt
CCOc1ccc(CC(=O)NNC(=S)Nc2ccccc2)cc1Br	87.4*	11.8	-7.7	-1.9	-11.5	3.5
Cc1cc2cc(C(c3nnnn3C3CCCC3)N(Cc3cccnc3)Cc3ccco3)c(=O)[nH]c2cc1C (stereo not drawn)	82.6*	0.7	30.1	-9.6	8.7	-24.2
CCOc1ccc(CCNC(=O)c2cc([N+](=O)[O-])ccc2N2CCOCC2)cc1OCC	62.8*	nt	nt	3.5	-7.0	nt
CCc1ccc(N2CC(C(=O)Nc3ccccc3I)CC2=O)cc1 (stereo not drawn)	nt	17.3	-51.8	nt	nt	nt
Cc1cccc(CSc2nnc(-c3ccccn3)n2N)c1	63.4*	6.7	4.5	-4.3	2.7	-4.6
CSc1ccc2c(c1)N(CCC1CCCCN1C)c1ccccc1S2 (stereo not drawn)	-11.2	13.4	-19.1	-3.5	-2.4	-10.9
CCOc1ccc(-c2cn(-c3ccccc3OC)c(=S)[nH]2)cc1	-93.5	nt	nt	5.6	13.8	nt
Cc1ccc(NC(=O)COc2cccc(-n3cnnn3)c2)cc1	nt	13.1	-57.7	nt	nt	nt
SMILES	PHOSPHO1 inh	PGE2 EP2 inh	EP2 mod	HKDC1 inh	PfGluPho inh	TbHK1 inh
CC(=O)c1c(COC(=O)c2cccnc2)nc2ccccc2[n+]1[O-]	88.5*	13.2	-29.8	6.1	3.3	-2.6
COc1ccc2c(c1)cc(C)c1nnc(SCC(=O)Nc3ccc(NC(C)=O)cc3)n12	nt	6.3	-13.5	nt	nt	nt
O=C(O)CSc1nc2ccccc2c2c1CCCC2	nt	9.0	88.1*	nt	nt	nt
CCN(CC)c1ccc(NC(=O)COc2ccc(C)cc2)cc1	81.4*	6.9	nt	-7.2	15.2	-0.8
CCOc1ccc2nc(NC(=S)NCc3ccccc3)sc2c1	71.9*	-2.5	5.8	-14.7	36.7	-25.9
CC1CCCC(C)N1C(=O)Cn1nc(-c2cccs2)cc(N)c1=O (stereo not drawn)	nt	7.5	-10.9	nt	nt	nt
COc1cc2c(cc1C1C(C#N)=C(N)Oc3n[nH]c(C)c31)OCO2 (stereo not drawn)	nt	9.1	-106.7	nt	nt	nt
COC(=O)c1ccc(S(=O)(=O)N2CCCCCC2)cc1	18.2	9.3	14.0	-0.5	-6.5	24.1
Cc1cc(-c2cnc(C)nc2C2CCCN(C(=O)C(C)C)C2)on1 (stereo not drawn)	nt	nt	-12.2	nt	nt	nt
O=C(CSc1ncnc2c1cnn2-c1ccccc1Cl)Nc1ccccc1Br	nt	15.8	-31.2	nt	nt	nt
O=c1oc2ccccc2cc1-c1nc(-c2cccs2)cs1	34.0	8.1	61.1*	-6.0	-5.1	-4.0
Cc1cc2cc3c(cc2n2c(=O)n(CC(=O)N4C(C)CCCC4C)nc12)OCO3 (stereo not drawn)	nt	5.4	-64.0	nt	nt	nt
CC(C)Cn1c(=O)c2ccccc2c2ccccc2c1=O	-20.9	9.5	25.5	-7.5	-1.4	8.1
NC(=O)c1c(NC(=O)c2ccc(F)cc2)sc2c1CCC2	9.7	nt	nt	-2.3	46.8	nt
COc1cc(NC(=O)C2CCN(S(=O)(=O)c3ccc(C)cc3)CC2)cc(OC)c1	nt	6.9	-121.2	nt	nt	nt
COc1ccc2nc(N=Nc3ccc(N(C)C)cc3)sc2c1	15.8	nt	3.8	2.2	13.9	-2.5
CCC(c1nnnn1C1CCCC1)N(Cc1ccc(OC)cc1)Cc1cc2ccc(C)cc2[nH]c1=O (stereo not drawn)	nt	11.9	46.3	nt	nt	nt
N=C(N)SCc1ccc(Cl)cc1Cl (tested in a mixture with another compound)	nt	52.6*	-31.9	nt	nt	nt
CCc1cccc(NS(=O)(=O)c2ccc3c(c2)oc(=O)n3C)c1	67.5*	nt	-11.1	-3.7	-11.9	3.7
CC(CCc1ccccc1)NC(=O)/C=C/c1ccccc1 (stereo not drawn)	63.9*	8.3	-27.5	-0.2	1.2	2.5
COc1ccc(-c2ccc(=O)n(CC3CCN(C(=O)N4CCCCC4)CC3)n2)cc1	nt	nt	-17.7	nt	nt	nt
CC(C)[C@H](NC(=O)C1CCN(C(=O)[C@H](Cc2ccccc2)NC(=O)OC(C)(C)C)CC1)C(=O)O	60.6*	nt	nt	-7.3	-1.9	nt
O=C(NCc1cccc(Cl)c1)c1ccc2nc[nH]c2c1	11.6	9.5	0.6	3.7	-13.4	4.0
COc1ccc(S(=O)NC2CCCCC2)c(OC)c1C (stereo not drawn)	86.6*	8.3	6.6	-2.3	-17.2	-1.9
CCOC(=O)C1CCCN(Cc2cccs2)C1 (stereo not drawn)	73.4*	8.5	2.3	-7.5	-19.8	-6.4
SMILES	PHOSPHO1 inh	PGE2 EP2 inh	EP2 mod	HKDC1 inh	PfGluPho inh	TbHK1 inh
COc1ccc2cc(C(=O)N3CCc4c(nc(C)[nH]c4=O)C3)[nH]c2c1	nt	5.0	-13.9	nt	nt	nt
Cc1ccc(C2=C(Cl)C(=O)C(c3ccc(C)cc3)=C(Cl)C2=O)cc1	nt	46.4*	21.5	nt	nt	nt
FC(F)Oc1ccc(-c2csc(NNC3=NCCCCC3)n2)cc1	60.9*	4.7	-14.1	-13.6	45.3	1.8
O=C(O)c1cccc(NC(=S)NC(=O)c2ccc(-c3ccc(Cl)cc3)o2)c1	48.3	14.4	63.8*	5.5	-11.9	-29.7
COc1ccccc1CC(=O)N1CCC(n2nc(-c3cccs3)ccc2=O)CC1	nt	nt	-15.3	nt	nt	nt
CCN(c1ccccc1)S(=O)(=O)c1ccc(Cl)c(NC(=O)Nc2ccc(Cl)cc2C#N)c1	-9.0	2.9	60.6*	-3.1	1.8	1.7
